Published values collected from several papers.
Protocols differ between the studies behind these lines.
Target: TGF-beta receptor type-1 (TGFBR1, Homo sapiens, UniProt P36897)
Residues used in one study (P36897 34-503): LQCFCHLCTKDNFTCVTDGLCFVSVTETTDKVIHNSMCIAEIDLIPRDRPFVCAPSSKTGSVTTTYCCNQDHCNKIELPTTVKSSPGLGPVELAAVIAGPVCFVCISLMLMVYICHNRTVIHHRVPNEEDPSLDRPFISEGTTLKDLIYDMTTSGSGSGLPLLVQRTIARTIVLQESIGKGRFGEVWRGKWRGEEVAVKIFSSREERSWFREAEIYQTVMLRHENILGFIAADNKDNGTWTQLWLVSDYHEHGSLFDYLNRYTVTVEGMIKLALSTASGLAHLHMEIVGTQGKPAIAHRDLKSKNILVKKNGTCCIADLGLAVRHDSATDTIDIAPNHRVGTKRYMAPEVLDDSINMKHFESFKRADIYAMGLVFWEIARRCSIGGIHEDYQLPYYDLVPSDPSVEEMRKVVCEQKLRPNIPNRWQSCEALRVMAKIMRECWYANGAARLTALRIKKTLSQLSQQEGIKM

The remaining binding of `Nc1ncc2c(n1)-c1c([nH]c3ccc(C#CC4CC4)cc13)CCCC2` is reported as 86% (binding; competition with immobilised ligand; 1 µM).
For `N#Cc1ccccc1CSc1nnc2c(n1)[nH]c1ccccc12`, the remaining binding was 100% (binding; competition with immobilised ligand; 10 µM).
For `COCCOc1nc(-c2ccc(Cl)nc2)nc2c1CN(C(=O)c1ncn3ccccc13)CC2`, the remaining binding was 100% (cell-free assay; competition with immobilised ligand; 0.1 µM).
With `Cc1cnc(Nc2ccc(C(=O)N3CCC(N4CCCC4)CC3)cc2)nc1-c1cc2ccccc2s1` the remaining binding was 48% (binding; competition with immobilised ligand; 1 µM).
The remaining binding of `C[C@@H]1CCN(c2nccc(-c3cnn4ncccc34)n2)C1` is reported as 98% (binding; 1 µM).
For `C[C@H](c1ccc(F)cc1)N(Cc1cccc(C(=O)O)c1)C(=O)c1cnc2ccccc2c1`, the remaining binding was 96% (cell-free assay; competition with immobilised ligand; 1 µM).
For `O=C(NCCCN1CCOCC1)c1ccc(Nc2ncc(Cl)c(-c3ccc(Cl)s3)n2)cc1`, the remaining binding was 69% (binding; competition with immobilised ligand; 1 µM).
`COc1ncc2cc3ccccc3nc2c1C#N` gave a remaining binding of 92% (cell-free assay; competition with immobilised ligand; 5 µM).
`CNC(=O)[C@@H]1CC[C@@H](n2c(-c3ccc4cnccc4c3)nc3ccc(C(=O)NCc4cccc(C(N)=O)c4)cc32)C1` gave a remaining binding of 88% (binding; competition with immobilised ligand; 1 µM).
The remaining binding of `CN(C)c1nccc(-c2cnn3ncccc23)n1` is reported as 100% (binding; 1 µM).
With `O=C(NCC1CCOCC1)c1n[nH]cc1NC(=O)c1c(F)cccc1F` the remaining binding was 96% (binding; competition with immobilised ligand; 1 µM).
For `O=C(N[C@H]1CCCCC/C=C\C2C[C@@]2(C(=O)O)NC(=O)[C@@H]2C[C@@H](Oc3ccncc3)CN2C1=O)OC1CCCC1` (stereo partly shown), the remaining binding was 100% (cell-free assay; competition with immobilised ligand; 1 µM).
The remaining binding of `N[C@@H]1CCN(c2nccc(-c3cnn4ncccc34)n2)C1` is reported as 92% (binding; 1 µM).
The remaining binding of `O=C(NCCCN1CCOCC1)c1ccc(Nc2nccc(-c3cc4ccccc4s3)n2)cc1` is reported as 58% (binding; competition with immobilised ligand; 1 µM).
The remaining binding of `O=C(Nc1cccnn1)N1CCC(=Cc2cccc(Oc3ccc(C(F)(F)F)cn3)c2)CC1` is reported as 61% (cell-free assay; competition with immobilised ligand; 1 µM).
The remaining binding of `COc1cnc(Nc2cccc(S(N)(=O)=O)c2)nc1N1CCN(c2ccccc2)C(=O)C1` is reported as 100% (binding; competition with immobilised ligand; 1 µM).
`C=CC(=O)N1CCC(C(=O)NCC(=O)N2CCN(c3nc(-c4cnc(N)nc4C(F)F)nc(N4CCOCC4)n3)CC2)CC1` gave a remaining binding of 100% (binding; competition with immobilised ligand; 1 µM).
With `Nc1c(C(=O)NCc2ccc(C(=O)NCCCC3CCCCC3)cc2)cnn1-c1ccccc1` the remaining binding was 100% (cell-free assay; competition with immobilised ligand; 0.1 µM).
`CN(c1nccc(-c2cnn3ncccc23)n1)C1CC1` gave a remaining binding of 32% (binding; 1 µM).
With `Cc1c(C(=O)O)cc(-c2ccc(C3CCNCC3)cc2)c2ccc(-c3ccc(C(F)(F)F)cc3)cc12` the remaining binding was 89% (cell-free assay; competition with immobilised ligand; 1 µM).
For `C[C@@H]1CN(c2ccc3ncc(-c4ccc5[nH]nc(C6CC6)c5c4)n3n2)C[C@H](C)O1`, the remaining binding was 100% (binding; competition with immobilised ligand; 0.5 µM).
The remaining binding of `CN(CCCC(F)(F)F)c1nccc(-c2cnn3ncccc23)n1` is reported as 100% (binding; 1 µM).
`CCOCCn1cc(C(=O)Nc2ccc(-n3nc(-c4cccnc4)cc3C(F)(F)F)cn2)ccc1=O` gave a remaining binding of 100% (cell-free assay; competition with immobilised ligand; 1 µM).
`c1cnn2ncc(-c3ccnc(N4CCC45COC5)n3)c2c1` has a remaining binding of 78% (binding; 1 µM).
For `O=S(=O)(NC1CCC(c2cc(F)ccc2F)(S(=O)(=O)c2ccc(Cl)cc2)CC1)C(F)(F)F` (stereo not shown), the remaining binding was 100% (cell-free assay; competition with immobilised ligand; 1 µM).
